Laboratory results published in article PMC2494688 (Diabetes, 2008).

Columns and labels:
[1] = target: human GPR40 (Homo sapiens, UniProt O14842); type: cell-based; conditions: CHO cells, in words
Summary of the method: (§1)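 GPR40 stably expressed in CHO cells carrying NFAT β-lactamase, seeded 1 day before. Test compound in DMSO, diluted in assay buffer, added as a 5× solution. Calcium signal read on FLIPR from 10 s before addition. EC50 taken from concentration–response curves.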

[2] = target: mouse GPR40 (Mus musculus, UniProt Q76JU9); type: cell-based; conditions: CHO cells, in words
Summary of the method: as §1

[3] = test system: islets from wild-type mice; assay: Static GDIS assay, 1-h incubation, wild-type islets; type: cell-based, mouse; conditions: 200 μmol/l, 16 mmol/l glucose, n = 6
Summary of the method: (§2)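 Islets isolated by collagenase digestion and Ficoll gradient, cultured overnight in RPMI-1640 with 11 mmol/l glucose. Preincubated 30 min in KRB (0.2% BSA) with 2 mmol/l glucose. One islet/well incubated 60 min at 2 or 16 mmol/l glucose, ± 200 μmol/l oleate or palmitate or 10 μmol/l test compound; DMSO vehicle. Insulin by ultrasensitive rat insulin ELISA. Two experiments, six replicates in total. Wild-type islets also tested across a compound concentration series at 16 mmol/l glucose (three experiments).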

[4] = test system: islets from GPR40−/− mice; assay: Static GDIS assay, 1-h incubation, GPR40−/− islets; type: cell-based, mouse; conditions: 200 μmol/l, 16 mmol/l glucose, n = 6, P > 0.05
Summary of the method: as §2

[5] = test system: wild-type C57BL/6 mice; assay: IPGTT in wild-type lean mice; type: in vivo, mouse; conditions: 0.0025 mg/kg, positive control
Summary of the method: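 Lean male C57BL/6N mice fasted 5–6 h, dosed orally with compound (1–100 mg/kg) or 0.25% methylcellulose vehicle (10 ml/kg) 60 min before 2 g/kg i.p. dextrose. Tail glucose sampled to 60 min. Percent inhibition derived from the 0–60 min AUC minus the vehicle/water group AUC. Plasma compound measured by LC-MS/MS at 60 min of IPGTT (2 h post-dose).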

Sequence of human GPR40 (O14842 whole entry): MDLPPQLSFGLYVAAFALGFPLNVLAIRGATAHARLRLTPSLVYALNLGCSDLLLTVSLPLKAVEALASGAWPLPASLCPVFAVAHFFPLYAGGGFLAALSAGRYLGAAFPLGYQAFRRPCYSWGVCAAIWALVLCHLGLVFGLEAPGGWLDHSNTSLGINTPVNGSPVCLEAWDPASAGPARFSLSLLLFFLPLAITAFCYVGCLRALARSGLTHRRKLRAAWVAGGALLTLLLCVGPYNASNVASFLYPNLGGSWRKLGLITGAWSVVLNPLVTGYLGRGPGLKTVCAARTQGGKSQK
Sequence of mouse GPR40 (Q76JU9 whole entry): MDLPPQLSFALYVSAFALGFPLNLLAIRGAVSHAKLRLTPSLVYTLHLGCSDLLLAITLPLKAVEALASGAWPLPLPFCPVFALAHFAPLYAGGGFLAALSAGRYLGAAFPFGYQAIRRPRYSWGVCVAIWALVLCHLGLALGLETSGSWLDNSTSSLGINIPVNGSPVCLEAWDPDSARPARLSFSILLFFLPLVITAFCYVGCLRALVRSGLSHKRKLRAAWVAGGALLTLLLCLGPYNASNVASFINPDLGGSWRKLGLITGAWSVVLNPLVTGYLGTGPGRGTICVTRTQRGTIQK

Molecule | Activation of human GPR40 receptor [1] | Activation of mouse GPR40 receptor [2] | Promotion of glucose-dependent insulin secretion [3] [fold] | Promotion of glucose-dependent insulin secretion [4] [fold] | Effect on glucose excursion during IPGTT [5]
CCCC(=O)O [butyric C4:0] | minimal activation | minimal activation | – | – | –
CCCCCCCC/C=C\CCCCCCCC(=O)O [oleic C18:1, oleic acid] | – | – | 1.9 ± 0.4 | 1.2 ± 0.3 | –
CCCCC(=O)O [pentanoic C5:0, pentanoic acid] | minimal activation | minimal activation | – | – | –
exendin-4: glucagon-like peptide 1 mimetic, positive control | – | – | – | – | completely prevented any glucose excursion
CCC(=O)O [propionic C3:0] | minimal activation | minimal activation | – | – | –
CCCCCCCCCCCCCCCC(=O)O [palmitate, palmitic acid] | – | – | 2.4 ± 0.3 | 1.8 ± 0.5 | –
